Measurements: ChEMBL document CHEMBL4052589, “Discovery of Imidazo[1,2-a]pyridine Ethers and Squaramides as Selective and Potent Inhibitors of Mycobacterial Adenosine Triphosphate (ATP) Synthesis” (J Med Chem, 2017)

Experiments:
Format in all cases: functional
[1] = tested on: Mycobacterium tuberculosis; experiment: Antimycobacterial activity against Mycobacterium tuberculosis H37Rv harboring ATP synthase subunit-a K179N mutant supplemented with 4 fold MIC of 3-(4-Morpholinophenyl)-4-((pyridin-2-ylmethyl)amino)cyclobut-3-ene-1,2-dione
Procedure, shortened: (§1)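 Spontaneous resistant mutants were selected by plating M. tuberculosis on 7H10 agar containing the squaramide at 4- or 8-fold its MIC. MIC was then determined for the mutants, with MIC taken as the concentration giving 80% growth inhibition.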

[2] = tested on: Mycobacterium tuberculosis; experiment: Antimycobacterial activity against Mycobacterium tuberculosis H37Rv harboring ATP synthase subunit-c D28N mutant supplemented with 4 fold MIC of 3-(4-Morpholinophenyl)-4-((pyridin-2-ylmethyl)amino)cyclobut-3-ene-1,2-dione; procedure, shortened: as §1
[3] = tested on: Mycobacterium tuberculosis; experiment: Antimycobacterial activity against Mycobacterium tuberculosis H37Rv harboring ATP synthase subunit-c D28N mutant supplemented with 8 fold MIC of 3-(4-Morpholinophenyl)-4-((pyridin-2-ylmethyl)amino)cyclobut-3-ene-1,2-dione; procedure, shortened: as §1
[4] = tested on: Mycobacterium tuberculosis; experiment: Antimycobacterial activity against Mycobacterium tuberculosis H37Rv harboring ATP synthase subunit a K179N mutant supplemented with 8 fold MIC of 3-(4-Morpholinophenyl)-4-((pyridin-2-ylmethyl)amino)cyclobut-3-ene-1,2-dione; procedure, shortened: as §1
[5] = tested on: Mycobacterium tuberculosis; experiment: Selectivity ratio of MIC for Mycobacterium tuberculosis H37Rv harboring ATP synthase subunit-a K179N mutant supplemented with 4 fold MIC of 3-(4-Morpholinophenyl)-4-((pyridin-2-ylmethyl)amino)cyclobut-3-ene-1,2-dione to MIC for Mycobacterium tuberculosis H37Rv
[6] = tested on: Mycobacterium tuberculosis; experiment: Selectivity ratio of MIC for Mycobacterium tuberculosis H37Rv harboring ATP synthase subunit-c D28N mutant supplemented with 4 fold MIC of 3-(4-Morpholinophenyl)-4-((pyridin-2-ylmethyl)amino)cyclobut-3-ene-1,2-dione to MIC for Mycobacterium tuberculosis H37Rv
[7] = tested on: Mycobacterium tuberculosis; experiment: Selectivity ratio of MIC for Mycobacterium tuberculosis H37Rv harboring ATP synthase subunit-c D28N mutant supplemented with 8 fold MIC of 3-(4-Morpholinophenyl)-4-((pyridin-2-ylmethyl)amino)cyclobut-3-ene-1,2-dione to MIC for Mycobacterium tuberculosis H37Rv
[8] = tested on: Mycobacterium tuberculosis; experiment: Selectivity ratio of MIC for Mycobacterium tuberculosis H37Rv harboring ATP synthase subunit a K179N mutant supplemented with 8 fold MIC of 3-(4-Morpholinophenyl)-4-((pyridin-2-ylmethyl)amino)cyclobut-3-ene-1,2-dione to MIC for Mycobacterium tuberculosis H37Rv

Compound	MIC=>80 [1]	MIC=>80 [2]	MIC=>80 [3]	MIC=>80 [4]	Selectivity ratio [5]	Selectivity ratio [6]	Selectivity ratio [7]	Selectivity ratio [8]
O=c1c(NCc2cnccn2)c(-c2ccc(N3CCOCC3)cc2)c1=O	>100 µM	>100 µM	>100 µM	>100 µM	>8	>8	>8	>8
O=c1c(NCc2ccccn2)c(-c2ccc(C(F)(F)F)cc2)c1=O	>100 µM	>100 µM	100 µM	>=100 uM	>8	>8	>8	>8
O=c1c(NCc2ccccn2)c(-c2ccc(N3CCOCC3)cc2)c1=O	>100 µM	>100 µM	100 µM	>100 µM	>8	>8	>8	>8
NNC(=O)c1ccncc1 [ISONIAZID]	0.03 µM	0.02 µM	0.03 µM	0.02 to 0.03 µM	<=4	<=4	<=4	<=4
CO[C@H]1/C=C/O[C@@]2(C)Oc3c(C)c(O)c4c(O)c(c(/C=N/N5CCN(C)CC5)c(O)c4c3C2=O)NC(=O)/C(C)=C\C=C\[C@H](C)[C@H](O)[C@@H](C)[C@@H](O)[C@@H](C)[C@H](OC(C)=O)[C@@H]1C [RIFAMPIN]	0.008 µM	0.008 µM	0.016 µM	0.004 to 0.008 µM	<=4	<=4	<=4	<=4
